# Activity calls are given as the source filed them. No cut-off for these calls is given here.
# Columns and labels:
# Candida albicans [1] = assay: Antifungal activity against Fluconazole resistant Candida albicans isolate 1 at 162.1 uM after 48 hrs by CLSI method; type: functional, organism-based
# Method in brief: (§1)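 Candida in CLSI broth microdilution. Saline colony suspension set to 1.5 × 10³ CFU/ml (final) in MOPS-buffered RPMI 1640, pH 7.0. Test agent given as twofold serial dilutions in 20% DMSO-saline, duplicate wells. 35°C for 48 h. Growth read as OD530 before and after incubation. Percent inhibition scored at the highest test concentration.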
# Candida albicans [2] = assay: Antifungal activity against Candida albicans ATCC 90028 at 162.1 uM after 48 hrs by CLSI method; type: functional, organism-based
# Method in brief: (§2)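 Candida inocula came from 24–72-h SD agar colonies suspended in saline. They were diluted by OD630 standard curve into RPMI 1640 (0.2% dextrose, 0.03% glutamine, 0.165 M MOPS, pH 7.0) to 1.5 × 10³ CFU/ml. Compounds were run as 11 twofold dilutions in 20% DMSO-saline, in duplicate, at 35°C for 48 h, with OD530 read before and after. Percent growth at the top concentration, IC50, MIC, and MFC (SD agar plating) were derived.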
# Candida albicans [3] = assay: Antifungal activity against Candida albicans ATCC 14053 after 48 hrs by CLSI method; type: functional, organism-based; conditions: ATCC 14053, 48 h
# Method in brief: (§3)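 CLSI broth microdilution. Colonies from 24–72 h SD agar suspended in saline and sized by OD630 standard curve. Inoculum 1.5 × 10³ CFU/ml (final) in RPMI 1640 (0.2% dextrose, 0.03% glutamine, 0.165 M MOPS, pH 7.0). Twofold dilutions (11 levels) from 20% DMSO-saline, in duplicate. 35°C for 48 h, OD530 read before and after. IC50 fitted from % growth. MIC: no detectable growth. MFC: subculture onto SD agar.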
# Candida albicans [4] = assay: Antifungal activity against Candida albicans ATCC 60193 after 48 hrs by CLSI method; type: functional, organism-based; conditions: ATCC 60193, 48 h; method in brief: as §3
# Candida albicans [5] = assay: Antifungal activity against Fluconazole resistant Candida albicans clinical isolate 17 after 48 hrs by CLSI method; type: functional, organism-based; method in brief: as §3
# Aspergillus fumigatus [6] = assay: Antifungal activity against Aspergillus fumigatus ATCC 90906 at 162.1 uM after 48 hrs by CLSI method; type: functional, organism-based
# Aspergillus niger = assay: Antifungal activity against Aspergillus niger ATCC 16404 at 162.1 uM after 48 hrs by CLSI method; type: functional, organism-based
# [7] = tested on: Trichophyton mentagrophytes; assay: Antifungal activity against Trichophyton mentagrophytes ATCC MYA-4439 by CLSI method; type: functional, organism-based
# Method in brief: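 Growth scraped from 1- to 6-week-old potato dextrose slants and filtered through Miracloth. Diluted in 5% Alamar blue-RPMI 1640 (MOPS pH 7.0) to 2.7 × 10⁴ CFU/ml. Eleven twofold dilutions in duplicate. Fluorescence at 544 nm excitation/590 nm emission read before and after 35°C, 5 days. IC50 fitted from percent growth. MIC taken as no detectable growth; MFC from clear or blue wells plated on PD agar.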
# BT-549 = assay: Cytotoxicity against human BT549 cells up to 32 uM by neutral red method; type: cell-based
# Method in brief: (§4)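 Neutral red uptake cytotoxicity, top concentration 32 μM.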
# Nakaseomyces glabratus = assay: Antifungal activity against Candida glabrata ATCC 90030 at 162.1 uM after 48 hrs by CLSI method; type: functional, organism-based; method in brief: as §2
# Candida tropicalis = assay: Antifungal activity against Candida tropicalis ATCC 750 at 162.1 uM after 48 hrs by CLSI method; type: functional, organism-based
# Method in brief: (§5)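 Yeast suspensions made from 3-5 colonies off 24-72 h SD agar plates in saline. They were diluted by OD630 standard curve in RPMI 1640 (0.2% dextrose, 0.03% glutamine, 0.165 M MOPS, pH 7.0) to 1.5 × 10³ CFU/ml. Twofold dilutions (11 concentrations, 20% DMSO-saline) run in duplicate. OD530 read before and after 35°C, 48 h. Line values are top test concentrations; no-growth endpoints give MIC/MFC.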
# SK-MEL = assay: Cytotoxicity against human SK-MEL cells up to 32 uM by neutral red method; type: cell-based; method in brief: as §4
# Candida albicans [8] = assay: Antifungal activity against Fluconazole resistant Candida albicans isolate 17 at 162.1 uM after 48 hrs by CLSI method; type: functional, organism-based; method in brief: as §1
# Candida albicans [9] = assay: Antifungal activity against Candida albicans ATCC 60193 at 162.1 uM after 48 hrs by CLSI method; type: functional, organism-based; method in brief: as §2
# Candida parapsilosis = assay: Antifungal activity against Candida parapsilosis ATCC 22019 at 162.1 uM after 48 hrs by CLSI method; type: functional, organism-based; method in brief: as §5
# Candida albicans [10] = assay: Antifungal activity against Candida albicans ATCC 32354 after 48 hrs by CLSI method; type: functional, organism-based; conditions: ATCC 32354, 48 h; method in brief: as §3
# Aspergillus fumigatus [11] = assay: Antifungal activity against Aspergillus fumigatus ATCC 90906 after 48 h by CLSI method; conditions: ATCC 90906, 48 h
# Cryptococcus neoformans [12] = assay: Antifungal activity against Cryptococcus neoformans ATCC 90113 at 162.1 uM after 72 hrs by CLSI method; type: functional, organism-based
# Method in brief: (§6)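 SD broth replaced RPMI because growth in RPMI was poor; other CLSI conditions were kept. Inoculum was 1.5 × 10³ CFU/ml from colonies on SD agar, checked by plating. Twofold serial dilutions (11 concentrations) in 20% DMSO-saline were tested in duplicate. OD530 was read before and after incubation at 35°C for 72 h. Percent growth gave IC50; the MIC is the lowest concentration with no detectable growth.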
# KB = assay: Cytotoxicity against human KB cells up to 32 uM by neutral red method; type: cell-based; method in brief: as §4
# Trichophyton rubrum [13] = assay: Antifungal activity against Trichophyton rubrum ATCC 10218 at 162.1 uM after 5 days by CLSI method; type: functional, organism-based
# Trichophyton rubrum [14] = assay: Antifungal activity against Trichophyton rubrum ATCC MYA-4438 at 162.1 uM after 5 days by CLSI method; type: functional, organism-based
# [15] = tested on: Trichophyton mentagrophytes; assay: Antifungal activity against Trichophyton mentagrophytes ATCC 9533 at 162.1 uM after 5 days by CLSI method; type: functional, organism-based
# Pichia kudriavzevii [16] = assay: Antifungal activity against Candida krusei ATCC 6258 after 48 hrs by CLSI method; type: functional, organism-based; conditions: ATCC 6258, 48 h; method in brief: as §2
# Candida albicans [17] = assay: Antifungal activity against Candida albicans ATCC 14053 at 162.1 uM after 48 hrs by CLSI method; type: functional, organism-based
# Candida albicans [18] = assay: Antifungal activity against Candida albicans ATCC 200955 at 162.1 uM after 48 hrs by CLSI method; type: functional, organism-based; method in brief: as §2
# Cryptococcus neoformans [19] = assay: Antifungal activity against Cryptococcus neoformans ATCC 66031 at 162.1 uM after 72 hrs by CLSI method; type: functional, organism-based; method in brief: as §6
# Candida albicans [20] = assay: Antifungal activity against Candida albicans ATCC 200955 after 48 hrs by CLSI method; type: functional, organism-based; conditions: ATCC 200955, 48 h; method in brief: as §3
# Vero = assay: Cytotoxicity against African green monkey Vero cells up to 32 uM by neutral red method; type: cell-based; conditions: chlorocebus sabaeus; method in brief: as §4
# Candida albicans [21] = assay: Antifungal activity against Candida albicans ATCC 32354 at 162.1 uM after 48 hrs by CLSI method; type: functional, organism-based; method in brief: as §2
# Aspergillus flavus = assay: Antifungal activity against Aspergillus flavus ATCC 204304 at 162.1 uM after 48 hrs by CLSI method; type: functional, organism-based
# [22] = tested on: Trichophyton mentagrophytes; assay: Antifungal activity against Trichophyton mentagrophytes ATCC MYA-4439 at 162.1 uM after 5 days by CLSI method; type: functional, organism-based
# Candida albicans [23] = assay: Antifungal activity against Candida albicans ATCC 90028 after 48 hrs by CLSI method; type: functional, organism-based; conditions: ATCC 90028, 48 h; method in brief: as §3
# Pichia kudriavzevii [24] = assay: Antifungal activity against Candida krusei ATCC 6258 at 162.1 uM after 48 hrs by CLSI method; type: functional, organism-based; method in brief: as §2
# LLC-PK1 = assay: Cytotoxicity against pig LLC-PK1 cells up to 32 uM by neutral red method; type: cell-based, Sus scrofa; method in brief: as §4
# Candida albicans [25] = assay: Antifungal activity against Fluconazole resistant Candida albicans clinical isolate 1 after 48 hrs by CLSI method; type: functional, organism-based; method in brief: as §3
# Aspergillus fumigatus [26] = assay: Antifungal activity against Aspergillus fumigatus ATCC 204305 after 48 h by CLSI method; conditions: ATCC 204305, 48 h
# Aspergillus fumigatus [27] = assay: Antifungal activity against Aspergillus fumigatus ATCC 204305 at 162.1 uM after 48 hrs by CLSI method; type: functional, organism-based
# SK-OV-3 = assay: Cytotoxicity against human SKOV3 cells up to 32 uM by neutral red method; type: cell-based; method in brief: as §4
compound,measurement,setting,value
CCCCCCCCCCCCCC#CCCCCC(=O)O [6-ICOSYNOIC ACID],Activity,Candida albicans [1],inactive
same,Activity,Candida albicans [2],inactive
same,IC50,Candida albicans [3],> 162 µM
same,IC50,Candida albicans [4],81 µM
same,IC50,Candida albicans [5],55 µM
same,Activity,Aspergillus fumigatus [6],inactive
same,Activity,Aspergillus niger,inactive
same,IC50,[7],> 162 µM
same,Activity,BT-549,Non-toxic
same,Activity,Nakaseomyces glabratus,inactive
same,Activity,Candida tropicalis,inactive
same,Activity,SK-MEL,Non-toxic
same,Activity,Candida albicans [8],inactive
same,Activity,Candida albicans [9],inactive
same,Activity,Candida parapsilosis,inactive
same,IC50,Candida albicans [10],> 162 µM
same,IC50,Aspergillus fumigatus [11],81 µM
same,Activity,Cryptococcus neoformans [12],inactive
same,Activity,KB,Non-toxic
same,Activity,Trichophyton rubrum [13],inactive
same,Activity,Trichophyton rubrum [14],inactive
same,Activity,[15],inactive
same,IC50,Pichia kudriavzevii [16],106 µM
same,Activity,Candida albicans [17],inactive
same,Activity,Candida albicans [18],inactive
same,Activity,Cryptococcus neoformans [19],inactive
same,IC50,Candida albicans [20],53.4 µM
same,Activity,Vero,Non-toxic
same,Activity,Candida albicans [21],inactive
same,Activity,Aspergillus flavus,inactive
same,Activity,[22],inactive
same,IC50,Candida albicans [23],67.3 µM
same,Activity,Pichia kudriavzevii [24],inactive
same,Activity,LLC-PK1,Non-toxic
same,IC50,Candida albicans [25],86.6 µM
same,IC50,Aspergillus fumigatus [26],32.3 µM
same,Activity,Aspergillus fumigatus [27],inactive
same,Activity,SK-OV-3,Non-toxic

# — ChEMBL document CHEMBL1275449, “Potent in vitro antifungal activities of naturally occurring acetylenic acids” (Antimicrob Agents Chemother, 2008)
